Source: PubChem BioAssay
Compounds with a hit are over-represented: about 2% of the library has one in this group of screens.
EBI2 block = EBI2 (human) antagonism; P32249; EBI2 beta-arrestin recruitment, luminescence, 7a,25-OHC stimulated; inhibition, % at 5 µM; 360,000 compounds, 0.81% hits; AID 651636; in the data active means inhibition above about 38%;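 further: enzyme fragment complementation signal reports receptor beta-arrestin coupling in cells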
Target sequence (P32249 whole entry, looked up, the tested form may be a part): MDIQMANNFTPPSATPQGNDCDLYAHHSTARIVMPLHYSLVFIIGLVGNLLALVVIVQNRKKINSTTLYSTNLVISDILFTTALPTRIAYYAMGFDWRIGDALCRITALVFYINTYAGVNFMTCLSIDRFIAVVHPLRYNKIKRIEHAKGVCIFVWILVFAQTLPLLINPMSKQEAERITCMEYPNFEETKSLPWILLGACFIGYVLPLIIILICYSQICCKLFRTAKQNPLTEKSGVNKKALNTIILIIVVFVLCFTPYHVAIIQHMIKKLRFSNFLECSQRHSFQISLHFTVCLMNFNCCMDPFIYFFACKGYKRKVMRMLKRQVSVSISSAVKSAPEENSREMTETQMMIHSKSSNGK
CCR6 antag = antagonists of human CCR6 receptor; P51684; CHO-K1 CCR6 PathHunter beta-arrestin, luminescence, CCL20-stimulated; inhibition, % at 20 µM; 340,000 compounds, 0.49% hits;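 active means compounds whose inhibition of the agonist-driven luminescence signal at 20 µM reaches about 50%, limit read from the data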;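 further: cells stimulated with CCL20 at 14 nM final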
CXCR6 inh = inhibitors of human CXCR6 receptor | CHO-K1 PathHunter CXCR6 beta-arrestin, luminescence | inhibition, % at 20 µM | 360,000 compounds, 0.36% hits; in the data active means inhibition above about 34%, passing the limit was not always enough;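 further: antagonist mode with CXCL16 agonist at 10 nM final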
GAA850 FXN act = increases GAA850 frataxin promoter reporter activity. 360,000 compounds, 0.56% hits. activation, % at 6 µM. HEK293 lucGAA850 FXN promoter luciferase reporter, 24 h; percent of 10 µM SAHA response;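 active means activation above the average of all compounds screened plus 3 SD, cutoff fixed separately per campaign, cut at about 7.5% in these data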
APJ agonist = agonists of human APJ apelin receptor. P35414. CHO-K1 APJ PathHunter beta-arrestin, luminescence; 0% DMSO wells, 100% apelin. activation, % at 20 µM. 330,000 compounds, 0.11% hits. AID 2520;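 active means activation more than six SD over the plate average, tested at 20 µM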
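Test system: CHO-K1 APJ beta-arrestin complementation cell line | Compound: Single test compound dose, 20 µM final, 1% DMSO | Incubation: Compound 90 min 25 °C, reagent 1 h | Measured by: beta-gal luminescence | Read-out basis: APJ–arrestin association signal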
APJ antag = antagonists of human APJ apelin receptor | P35414 | CHO-K1 APJ beta-arrestin complementation, luminescence | inhibition, % at 20 µM | 330,000 compounds, 0.32% hits | AID 2521;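 active means inhibition above about 40% at 20 µM, limit read from the data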;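 further: cells challenged with 10 nM apelin-13 agonist together with compound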
APJ antag conf = APJ receptor antagonism confirmation | shares compounds with APJ antag | APJ beta-arrestin recruitment, luminescence, antagonist mode | inhibition, % at 20 µM | 950 compounds, 66% hits; in the data active means inhibition above about 50%
GAA30 counter = counter-screen for GAA850 frataxin promoter activators: GAA30 promoter activation. AID 588350. shares compounds with GAA850 FXN act. activation, % at 6 µM. 1,900 compounds, 66% hits. HEK293 lucGAA30 FXN promoter luciferase, 24 h; DMSO = 0%, 5 µM ipriflavone = 100%;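 active means mean activation above the mean of solvent-only control wells plus 3 SD, cut at about 22% in these data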;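 further: counterscreen of GAA850 promoter hits where activity marks nonselective or luminescence artifacts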
FXN GAA850 conf = confirmation of GAA850 frataxin (FXN) promoter activators; shares compounds with GAA850 FXN act; activation, % at 6 µM; HEK293 lucGAA850 FXN promoter luciferase reporter, 24 h; 100% = activation by SAHA; 1,900 compounds, 86% hits;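 active means mean activation above a set limit taken from the primary screen, cut at about 8% in these data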
CXCR6 confirm = confirmation of human CXCR6 receptor antagonists. 700 compounds, 65% hits. inhibition, % at 20 µM. CHO-K1 CXCR6 PathHunter beta-arrestin, luminescence. shares compounds with CXCR6 inh. AID 602409;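 active means mean inhibition over four retests above 40%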;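 further: receptor stimulated with 10 nM CXCL16 agonist; beta-galactosidase fragment complementation upon beta-arrestin recruitment to receptor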
Of the large screens only hits and unclear results are named; the others gave an inactive call (follow-up assays come after a bar, where shown).

Cc1ccc(S(=O)(=O)N2CCN(C(=O)COC(=O)/C=C/c3cccc([N+](=O)[O-])c3)CC2)c(C)c1	none (no result: APJ agonist, APJ antag)
O=C(c1ccco1)N1CCN(C(=O)C2(S(=O)(=O)c3ccc(Cl)cc3)CC2)CC1	APJ antag 41 | APJ antag conf inactive
CCCSc1cc(NCCOC(=O)CCC)c([N+](=O)[O-])c2nonc12	CCR6 antag 84, CXCR6 inh 62, APJ antag 42 | APJ antag conf 75 | CXCR6 confirm 72
Cc1ccc2oc(/N=C(\N)NC(=O)C(C)(C)C)nc2c1	CCR6 antag 70.2, CXCR6 inh 70.9, APJ antag 54.2 | APJ antag conf inactive
Cc1cc2ccccn2c1C(=O)c1nc(N2CCOCC2)ncc1Cl	none
CCC(=O)OCCNc1cc(Sc2nc3ccccc3s2)c2nonc2c1[N+](=O)[O-]	CCR6 antag 109, CXCR6 inh 89, APJ antag 68 | APJ antag conf 86 | CXCR6 confirm 101
O=[N+]([O-])c1ccc(N=Nc2ncc[nH]2)cc1	CCR6 antag 68, CXCR6 inh 52, APJ antag 41 | APJ antag conf 88
COC/C=C/C1=CC2=CC(=O)C(C)(OC(=O)c3cnc4ccccc4n3)C(=O)C2=CN1C(CO)CO (centres undefined)	none
COc1ccc(N(CC(=O)NC2CCS(=O)(=O)C2)S(=O)(=O)c2cc(C)ccc2C)cc1 (centres undefined)	none
O=C(NNC(=O)C12CC3CC(CC(C3)C1)C2)c1ccccn1	CCR6 antag 92, CXCR6 inh 71, GAA850 FXN act 10, APJ antag 49 | APJ antag conf 69 | GAA30 counter inactive | FXN GAA850 conf inactive | CXCR6 confirm 79
O=C(CN(Cc1ccc(Cl)cc1)S(=O)(=O)c1ccccc1)NCC1CCCO1 (centres undefined)	none
O=C(O)c1ccc(CNC(=O)C2CCN(S(=O)(=O)c3ccc4c(c3)OCCO4)CC2)cc1	none (no result: CCR6 antag, APJ agonist, APJ antag)
CCOC(=O)C1CCCN(C(=O)c2cc(S(=O)(=O)N(C)C)ccc2N2CCCC2)C1 (centres undefined)	none
CCn1c(=O)cc(NC2=NCC(C)CN2c2cccc(Cl)c2)n(C)c1=O (centres undefined)	CCR6 antag 66, CXCR6 inh 57, APJ antag 62 | APJ antag conf 110 | CXCR6 confirm 59
COc1cc(CNC(=O)Nc2nc(C(N)Cc3ccc(C(F)(F)F)cc3)cs2)cc(OC)c1OC (centres undefined)	none (no result: CCR6 antag, APJ agonist, APJ antag)
Cn1cccc1Cc1nnc(SCC(=O)NCc2ccc(F)cc2)n1-c1ccc(F)cc1	APJ antag 58.0 | APJ antag conf inactive
Cc1ccc(C(=O)OCC(=O)NCc2ccc(Cl)cc2)s1	none (no result: CCR6 antag, APJ agonist, APJ antag)
COc1ccc(OC)c(NC(=O)CS(=O)(=O)Cc2ccccc2)c1	none
CCN(CC(=O)Nc1ccc(OC)cc1)C(=O)Cc1ccsc1	none
O=C(Nc1ccc(F)cc1)c1nc(S(=O)(=O)Cc2ccccc2)ncc1Cl	CCR6 antag 78, CXCR6 inh 62, APJ antag 40 | APJ antag conf 84 | CXCR6 confirm 67
COc1ccc(CNS(=O)(=O)CCNC(=O)c2ccc(OC)cc2)cc1	none
CSc1ncc(Cl)c(C(=O)Nc2cccc3ccccc23)n1	none
COC(=O)c1ccccc1-c1c2ccc(=N)cc-2oc2cc(N)ccc12	CCR6 antag 67, CXCR6 inh 45, APJ antag 49 | APJ antag conf 75 | CXCR6 confirm 62
Cc1nc(-n2[nH]c3c(c2=O)CCCC3)[nH]c(=O)c1Cc1ccccc1	CCR6 antag 74, CXCR6 inh 41, APJ antag 50 | APJ antag conf 81
CC1(C)CC(=O)C2=C(C1)OC1=C(C(=O)CC(C)(C)C1)C2c1ccc(O)cc1O	CCR6 antag 93, CXCR6 inh 66, APJ antag 52 | APJ antag conf 105 | CXCR6 confirm 88
CCN(CC(=O)Nc1ccccc1C(F)(F)F)C(=O)CCS(=O)(=O)c1ccc(C)cc1	none
CCS(=O)(=O)c1ncc(Cl)c(C(=O)Nc2ccc(S(=O)(=O)N(C)c3ccccc3)cc2)n1	EBI2 block 86, CCR6 antag 94, CXCR6 inh 85, APJ antag 67 | APJ antag conf 102 | CXCR6 confirm 92
N#CC(C#N)=CC1=C2OC(c3ccccc3)=CC(c3ccccc3)=C2CCC1	APJ antag 41 | APJ antag conf 59
C#Cc1ccc(NC(=O)C2(C)CCN2C(=O)Cc2ccc(C(C)C)cc2)cc1 (centres undefined)	none (no result: CCR6 antag, APJ agonist, APJ antag)
O=C(O)C(CO)(c1ccccc1)c1ccccc1	none
OC(c1ccccc1)(c1nc(-c2ccccc2)cs1)C(F)(F)F (centres undefined)	none (no result: CCR6 antag, APJ agonist, APJ antag)
N=C1S/C(=C\c2ccco2)C(=O)N1c1nccs1	CCR6 antag 83, CXCR6 inh 66, APJ antag 44 | APJ antag conf 66 | CXCR6 confirm 77
Nc1c(N2CCCC2)c2ccccc2oc1=O	CCR6 antag 55.0, APJ antag 70.5 | APJ antag conf 83.2
CCn1c(CO)nc2c1c(=O)[nH]c(=O)n2Cc1ccccc1	CCR6 antag 63.5, CXCR6 inh 46.3, APJ antag 52.6 | APJ antag conf 84.5
CS(=O)(=O)c1ncc(Cl)c(C(=O)Nc2ccc(OC(F)F)cc2)n1	CCR6 antag 57, CXCR6 inh 47, GAA850 FXN act 68, APJ antag 44 | APJ antag conf 72 | GAA30 counter inactive | FXN GAA850 conf inactive | CXCR6 confirm 60
